Data published in the EternaBench riboswitch data.

Tested on: MS2 coat protein
Experiment: apparent Kd, MS2 coat protein; higher = weaker binding; RNA-MaP array; FMN 200 µM where present
How it was run: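 The apparent Kd is the median of filtered binding-curve fits, one per cluster, to green signal normalised to red-channel RNA signal and control-cluster median Fmax. The clusters were on Illumina sequencing chips, and stalled E. coli RNA polymerase had transcribed the designs on them. Titration used SNAP-549-labelled MS2 coat protein from 0.7 or 1.5 nM, doubling to 3 µM, without and then with constant ligand, in 100 mM Tris-HCl pH 7.5, 80 mM KCl, 4 mM MgCl2, BSA, DTT, yeast tRNA and Tween-20.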

[1] = designed as: ON switch for flavin mononucleotide, no ligand
[2] = ligand present: flavin mononucleotide, designed as: ON switch for flavin mononucleotide
[3] = designed as: OFF switch for flavin mononucleotide, no ligand
[4] = ligand present: flavin mononucleotide, designed as: OFF switch for flavin mononucleotide

Row | Sequence | apparent Kd [1] [nM] | apparent Kd [2] [nM] | apparent Kd [3] [nM] | apparent Kd [4] [nM]
1 | UUGCUCGUGUGAGGAUAUGCCGCCGUUUCGGCUGCAGAAGGUACUCUUGUACAUGAGGAUCACCCAUGUCUCUGUUGUUUCGUG | 49 | 43.6 | – | –
2 | GCCAUCGCAUGAGGAUAUGCUCCCGUUUCGGGAGCAGAAGGCAUGUCACAAGACAUGAGGAUCACCCAUGUAGAUAAGAUGGCA | 257 | 9.49 | – | –
3 | CCGCGCAUAGGAUAUUAAUCUCACGACAUGAGGAUCACCCAUGUAACUCUGUGUGCGAUCUAAGAAGGGUGGGCUU | – | – | 28.8 | 24
4 | UAUAUAUAGUAAGGAUAUGUAACUAUUUUAUAAACAGAAGGUACUGACAUGAGGAUCACCCAUGUUUUAGUGUGGGCAUGUAGA | – | – | 86.7 | 136
5 | CGAUAUAUGAAGGGCGAACGCGCACAUGAGGAUCACCCAUGUAGAAGGCGGUCCGCAACGCGGAUCGAGGAUAUAUAGUAUACG | – | – | 27.5 | 30.7
6 | GUGGUCAGACAUGAGGAUCACCCAUGUGGAAUAAAUAAGGACUAGGAUAUGGAAUAUAGGAUAUACCAGAAGGAGUGGUUGGUG | 56.4 | 60 | – | –
7 | ACAUAAAUUCGAGGAUAUCGGUGAUUUAAUUUACGAGAAGGCGAUAAAAGUUAUAAACUUAUAGACAUGAGGAUCACCCAUGUA | 34.9 | 33.1 | – | –
8 | CAAAGUUGGUAAGGAUAUCCCACAUUAUUCUGACCCGUGCAAGCUACAUGAGGAUCACCCAUGUGGGAGAAGGUGCGUUAAAGC | – | – | 372 | 219
9 | UAUAUAUAGUAAGGAUAUGUAAUUAUUUCAUAAACAGAAGGUACUGACAUGAGGAUCACCCAUGUUUUAGUGUGGGCAUGUAGA | – | – | 79.8 | 108
10 | GCUUGUGAAGGAUAUACUGGCGGCAUGCGCUCGGCGCGCGCACAUGAGGAUCACCCAUGUAGAAGGUCAAACGU | – | – | 20.2 | 20.2
11 | UUGAUGUCAUCAGGAUAUAGUAUUUAAGACAUAUCUUCUUUCUUACAUGAGGAUCACCCAUGUCGCUAGAAGGGAUGAAUGAUU | – | – | 18.7 | 15.4
12 | AUCAGCUCGUCAGGAUAUACGUCACUGCGUCAGCAGUGUGGUAAGAUCACAUGAGGAUCACCCAUGUAGAAGGGAUGAGCUGAU | – | – | 13.3 | 288
13 | UCGGUGACAGGAUAUACAUGAGGAUCACCCAUGUUAAGAAGAGAAAGGGCAGGAAGAGGUAGAAGGGUCGCUGU | – | – | 51.7 | 69
14 | AGUAACAGAGGAUAUACUAUUUUAUGUGUUUGUUGUUUUAAACAUGAGGAUCACCCAUGUAGAAGGCUGAAUAA | – | – | 21.4 | 24.1
15 | GUAUUAAAGAUCCAUUUAUACAACAUGAGGAUCACCCAUGUGCAGGAUAUCGUGUGUUUUUUAUUCGAGAAGGGCAAAUUCAUU | – | – | 37 | 85.2
16 | AAGAAGUGAGGAUAUGCUGCUCGUCACUUGCGUGAUGAGUAGCAGAAGGCACAUGAGGAUCACCCAUGUAAAGA | – | – | 44 | 53
17 | AGAACGUCAGGAUAUGCAACAACAAGUAAAUAGAGAAGAAGGCAGAAGGGACAUGAGGAUCACCCAUGUAAGAA | – | – | 36.6 | 36.3
18 | GAGCGGGAAACAUGAGGAUCACCCAUGUGAUGAAUCCUCACAUAGGAUAUCCACACGAGAAGUGUGGAGAAGGAUGACCCGGUC | – | – | 1120 | 1700
19 | GUCUCACAUGAGGAUCACCCAUGUGAGGAUAUGGAUUCGCUGGCCGUAGCCAGUGGAUCCAGAAGGCGCAUGAU | – | – | 20.5 | 22
20 | CCGGAAAUGAAGGAUAUAGGCGUCGAUAGACUCCUAGAAGGUCAUACAUGAGGAUCACCCAUGUGUCCUACCGG | – | – | 16.5 | 29.8
21 | AGCGGAUUGUAGAAGGGUGACAUGAGGAUCACCCAUGUUCAAAUGCGAUUUACGGUAAUUGAUCCACAGGAUAUACAGUCCGAG | 905 | 178 | – | –
22 | GUAAUGUGAGGAUAUGGUAAAGAUAAGAUGAUGAAAGAACUCCAGAAGGCACAUGAGGAUCACCCAUGUAGAUG | – | – | 26.7 | 107
23 | AAUUAUUUACAGAAGGAGUAAGAUUUUGUAUUACUAGGAUAUGUUAACAUGAGGAUCACCCAUGUGUUUGUUGGUUUUUUAUGU | – | – | 16.1 | 14.8
24 | GUCAGCUCGUGAGGAUAUACAACACUGCUUCGGCAGUGUAUUAAGAUCACAUGAGGAUCACCCAUGUAGAAGGCACGAGAUGAU | – | – | 14.3 | 237
25 | AAAACGGCGCGUCCCGCACCAACUACAGAAGGCCAACAUGAGGAUCACCCAUGUACAAACUAGAUGGAGGAUAUGUAGGUUCUA | 6.76 | 4.63 | – | –
26 | GUACUUGUGCAGAAGGGCAUUUAAUUAGAUUUUUAUGUUGAUCAGAAAUGCAGGAUAUGUUAAACAUGAGGAUCACCCAUGUAC | 171 | 13.1 | – | –
27 | GUGGGACAUGAGGAUCACCCAUGUGGGAGGGAACGAGGAUAUGUGAGGAGCGAGAAGUGAACAGAAGGCGUGGUUG | 82.8 | 51.4 | – | –
